From ChEMBL document CHEMBL3102734, “Inhibition of LOX by flavonoids: a structure-activity relationship study” (Eur J Med Chem, 2014)
Calls of active or inactive are those of the source. The rule behind the calls is not given here.

Legend:
[1] = molecular target: T1, Polyunsaturated fatty acid 5-lipoxygenase (Homo sapiens) (UniProt P09917); test: Inhibition of 5-LOX-mediated LTB4 production in human neutrophils using arachidonic acid as substrate at 40 uM preincubated for 10 mins followed by substrate addition measured after 8 mins by enzyme immunoassay relative to control
T1 sequence (whole entry): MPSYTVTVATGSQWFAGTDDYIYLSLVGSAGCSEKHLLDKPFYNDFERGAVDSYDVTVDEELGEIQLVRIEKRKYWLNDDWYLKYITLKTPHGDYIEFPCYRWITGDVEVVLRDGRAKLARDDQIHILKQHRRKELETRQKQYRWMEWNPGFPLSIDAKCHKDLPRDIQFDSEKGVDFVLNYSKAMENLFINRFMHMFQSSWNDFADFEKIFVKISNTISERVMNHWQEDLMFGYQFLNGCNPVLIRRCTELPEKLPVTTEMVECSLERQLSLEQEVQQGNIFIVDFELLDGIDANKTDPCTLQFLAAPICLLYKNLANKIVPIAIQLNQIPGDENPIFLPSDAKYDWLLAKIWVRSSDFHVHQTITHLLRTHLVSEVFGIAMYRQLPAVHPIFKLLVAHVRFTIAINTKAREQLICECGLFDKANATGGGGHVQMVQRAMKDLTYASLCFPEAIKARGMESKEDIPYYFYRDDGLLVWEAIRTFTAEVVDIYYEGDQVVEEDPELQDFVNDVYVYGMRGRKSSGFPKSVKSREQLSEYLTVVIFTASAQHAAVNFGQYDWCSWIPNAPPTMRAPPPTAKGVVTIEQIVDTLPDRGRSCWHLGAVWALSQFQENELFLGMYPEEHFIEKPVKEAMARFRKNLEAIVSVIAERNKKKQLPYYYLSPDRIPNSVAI
Procedure, shortened: (§1)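 Isolated human neutrophils held in HBSS on ice; viability checked by trypan blue. Cells at 3.5×10^6 cells/mL equilibrated 10 min at 37 °C. Flavonoids (0.15–40 μM) pre-incubated 10 min, then A23187 (5 μM) plus arachidonic acid (10 μg/mL) added for 8 min. Stopped with cold methanol and centrifuged 13,000 g, 1 min, 4 °C. LTB4 measured by EIA and expressed as % inhibition of control. NDGA (1 μM) positive control. At least three experiments.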

[2] = molecular target: T2, Seed linoleate 13S-lipoxygenase-1 (Glycine max) (UniProt P08170); test: Binding affinity to soybean LOX-1 at 1248 uM by STD-[1H] NMR spectroscopic analysis
T2 sequence (whole entry): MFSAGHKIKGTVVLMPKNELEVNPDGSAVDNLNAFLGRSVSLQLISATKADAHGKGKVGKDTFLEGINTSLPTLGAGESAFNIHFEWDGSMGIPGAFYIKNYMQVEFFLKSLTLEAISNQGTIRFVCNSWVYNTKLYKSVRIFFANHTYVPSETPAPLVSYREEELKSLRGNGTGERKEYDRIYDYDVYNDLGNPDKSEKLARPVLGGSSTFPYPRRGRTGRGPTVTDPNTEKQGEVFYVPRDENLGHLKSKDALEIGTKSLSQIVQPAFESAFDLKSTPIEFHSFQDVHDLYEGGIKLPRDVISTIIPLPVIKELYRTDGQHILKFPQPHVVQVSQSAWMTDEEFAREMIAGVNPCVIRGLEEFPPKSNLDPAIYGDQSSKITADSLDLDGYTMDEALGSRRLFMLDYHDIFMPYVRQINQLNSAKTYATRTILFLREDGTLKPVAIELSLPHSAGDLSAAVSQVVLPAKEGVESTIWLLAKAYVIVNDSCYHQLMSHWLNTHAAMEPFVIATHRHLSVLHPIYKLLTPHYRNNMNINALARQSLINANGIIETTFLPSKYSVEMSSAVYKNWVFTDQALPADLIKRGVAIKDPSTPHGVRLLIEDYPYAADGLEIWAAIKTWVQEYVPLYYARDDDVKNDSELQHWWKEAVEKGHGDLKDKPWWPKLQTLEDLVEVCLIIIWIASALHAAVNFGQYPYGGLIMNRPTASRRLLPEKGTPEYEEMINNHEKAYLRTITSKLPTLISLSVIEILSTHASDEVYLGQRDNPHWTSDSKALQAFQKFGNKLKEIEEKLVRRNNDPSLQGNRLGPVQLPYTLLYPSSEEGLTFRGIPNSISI
Procedure, shortened: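 STD-1H NMR at 37 °C, 600 MHz, cryoprobe. Lyophilized soybean LOX-1 in Tris buffer (20 mM Tris, 7 mM (NH4)2SO4, 3.5 mM MgCl2, 0.3 mM DTT in D2O, pH 9.0). Ligand added from a 16.6 mM DMSO-d6 stock. Final concentrations: LOX 4 μM, ligand 1248 μM, ratio 300:1. On-resonance saturation at 1.0 ppm; off-resonance reference at 20000 Hz.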

[3] = molecular target: T3, Seed linoleate 13S-lipoxygenase-1 (Glycine max, UniProt P08170); test: Uncompetitive inhibition of soybean LOX-1 using linoleic acid as substrate preincubated for 5 mins followed by substrate addition by Lineweaver-Burk plot analysis
T3 sequence (P08170 whole entry): T2 sequence (whole entry)
Procedure, shortened: (§2)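 Soybean LOX-1 (supplied lyophilized) kinetic assay. Enzyme pre-incubated with inhibitor 5 min, then linoleic acid added. Readings every 30 s for 10 min; rate taken as the 0–3 min slope. Three inhibitor concentrations tested against three substrate concentrations. Inhibition type assigned by nonlinear Michaelis–Menten fitting and Lineweaver–Burk plots. At least four experiments, each in triplicate.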

[4] = molecular target: T1, Polyunsaturated fatty acid 5-lipoxygenase (Homo sapiens); test: Inhibition of 5-LOX-mediated LTB4 production in human neutrophils using arachidonic acid as substrate at 0.15 to 40 uM preincubated for 10 mins followed by substrate addition measured after 8 mins by enzyme immunoassay relative to control; procedure, shortened: as §1
[5] = molecular target: T4, Polyunsaturated fatty acid 5-lipoxygenase (Homo sapiens, UniProt P09917); test: Inhibition of 5-LOX-mediated LTB4 production in human neutrophils using arachidonic acid as substrate preincubated for 10 mins followed by substrate addition measured after 8 mins by enzyme immunoassay
T4 sequence (P09917 whole entry): T1 sequence (whole entry)
Procedure, shortened: as §1, with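 “blue.” for “blue. Cells at 3.5×10^6 cells/mL equilibrated 10 min at 37 °C.”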

[6] = substrate: O=c1c(O)c(-c2ccc(O)c(O)c2)oc2cc(O)cc(O)c12; test: (§3) Activity at soybean LOX-1 using linoleic acid as substrate at 100 uM preincubated for 5 mins followed by substrate addition by Michaelis-Menten plot analysis; details: Glycine max
Procedure, shortened: as §2, with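 “added. Conversion to the cis,trans-hydroperoxide followed at 234 nm at 30 °C with continuous soft shaking.” for “added.”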

[7] = substrate: O=c1cc(-c2ccc(O)cc2)oc2cc(O)cc(O)c12; test: as §3; details: Glycine max
Procedure, shortened: as §2, with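 “added. Conversion to the cis,trans-hydroperoxide followed at 234 nm at 30 °C with continuous soft shaking.” for “added.”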

[8] = substrate: O=c1cc(-c2cccc(O)c2)oc2cc(O)cc(O)c12; test: as §3; details: Glycine max
Procedure, shortened: as §2, with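 “added. Conversion to the cis,trans-hydroperoxide followed at 234 nm at 30 °C with continuous soft shaking.” for “added.”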

[9] = substrate: O=c1cc(-c2ccc(O)c(O)c2)oc2cc(O)cc(O)c12; test: (§4) Activity at soybean LOX-1 using linoleic acid as substrate at 50 uM preincubated for 5 mins followed by substrate addition by Michaelis-Menten plot analysis; details: Glycine max
Procedure, shortened: as §2, with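 “added. Conversion to the cis,trans-hydroperoxide followed at 234 nm at 30 °C with continuous soft shaking.” for “added.”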

[10] = substrate: O=c1cc(-c2ccc(O)c(O)c2)oc2cccc(O)c12; test: as §4; details: Glycine max
Procedure, shortened: as §2, with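 “added. Conversion to the cis,trans-hydroperoxide followed at 234 nm at 30 °C with continuous soft shaking.” for “added.”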

[11] = substrate: O=c1cc(-c2ccc(O)cc2)oc2cccc(O)c12; test: as §4; details: Glycine max
Procedure, shortened: as §2, with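 “added. Conversion to the cis,trans-hydroperoxide followed at 234 nm at 30 °C with continuous soft shaking.” for “added.”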

[12] = substrate: O=c1cc(-c2cccc(O)c2)oc2cc(O)cc(O)c12; test: as §4; details: Glycine max
Procedure, shortened: as §2, with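 “added. Conversion to the cis,trans-hydroperoxide followed at 234 nm at 30 °C with continuous soft shaking.” for “added.”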

[13] = substrate: O=c1c(O)c(-c2ccc(O)c(O)c2)oc2cc(O)cc(O)c12; test: (§5) Activity at soybean LOX-1 using linoleic acid as substrate at 25 uM preincubated for 5 mins followed by substrate addition by Michaelis-Menten plot analysis; details: Glycine max
Procedure, shortened: as §2, with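 “added. Conversion to the cis,trans-hydroperoxide followed at 234 nm at 30 °C with continuous soft shaking.” for “added.”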

[14] = substrate: O=c1cc(-c2ccc(O)c(O)c2)oc2cc(O)ccc12; test: as §5; details: Glycine max
Procedure, shortened: as §2, with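 “added. Conversion to the cis,trans-hydroperoxide followed at 234 nm at 30 °C with continuous soft shaking.” for “added.”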

[15] = substrate: O=c1cc(-c2ccc(O)c(O)c2)oc2cccc(O)c12; test: as §5; details: Glycine max
Procedure, shortened: as §2, with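 “added. Conversion to the cis,trans-hydroperoxide followed at 234 nm at 30 °C with continuous soft shaking.” for “added.”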

[16] = substrate: O=c1cc(-c2ccc(O)c(O)c2)oc2ccccc12; test: as §5; details: Glycine max
Procedure, shortened: as §2, with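 “added. Conversion to the cis,trans-hydroperoxide followed at 234 nm at 30 °C with continuous soft shaking.” for “added.”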

[17] = substrate: O=c1cc(-c2ccc(O)cc2)oc2cc(O)cc(O)c12; test: as §5; details: Glycine max
Procedure, shortened: as §2, with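 “added. Conversion to the cis,trans-hydroperoxide followed at 234 nm at 30 °C with continuous soft shaking.” for “added.”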

[18] = substrate: O=c1cc(-c2ccccc2)oc2cc(O)cc(O)c12; test: as §5; details: Glycine max
Procedure, shortened: as §2, with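 “added. Conversion to the cis,trans-hydroperoxide followed at 234 nm at 30 °C with continuous soft shaking.” for “added.”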

[19] = substrate: O=c1cc(-c2ccc(O)c(O)c2)oc2cc(O)cc(O)c12; test: (§6) Activity at soybean LOX-1 using linoleic acid as substrate at 10 uM preincubated for 5 mins followed by substrate addition by Michaelis-Menten plot analysis; details: Glycine max
Procedure, shortened: as §2, with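 “added. Conversion to the cis,trans-hydroperoxide followed at 234 nm at 30 °C with continuous soft shaking.” for “added.”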

[20] = substrate: O=c1cc(-c2ccc(O)c(O)c2)oc2cc(O)ccc12; test: as §6; details: Glycine max
Procedure, shortened: as §2, with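 “added. Conversion to the cis,trans-hydroperoxide followed at 234 nm at 30 °C with continuous soft shaking.” for “added.”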

[21] = substrate: O=c1cc(-c2ccc(O)c(O)c2)oc2ccccc12; test: as §6; details: Glycine max
Procedure, shortened: as §2, with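 “added. Conversion to the cis,trans-hydroperoxide followed at 234 nm at 30 °C with continuous soft shaking.” for “added.”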

[22] = substrate: O=c1cc(-c2ccc(O)cc2)oc2cccc(O)c12; test: as §6; details: Glycine max
Procedure, shortened: as §2, with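 “added. Conversion to the cis,trans-hydroperoxide followed at 234 nm at 30 °C with continuous soft shaking.” for “added.”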

[23] = substrate: O=c1cc(-c2ccccc2)oc2cc(O)cc(O)c12; test: as §6; details: Glycine max
Procedure, shortened: as §2, with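 “added. Conversion to the cis,trans-hydroperoxide followed at 234 nm at 30 °C with continuous soft shaking.” for “added.”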

Molecule: O=c1cc(-c2cccc(O)c2)oc2ccccc12
- inhibition [1]: < 50%

Molecule: O=c1cc(-c2cccc(O)c2)oc2cc(O)cc(O)c12
- Activity [2]: Active
- Ki [3]: 95.4 µM
- inhibition [1]: 52%

Molecule: O=c1cc(-c2ccccc2)oc2cc(O)ccc12
- inhibition [1]: 53.1%

Molecule: COc1ccc(-c2cc(=O)c3c(O)cc(O)cc3o2)cc1O
- inhibition [4]: inactive

Molecule: O=C1CC(c2ccc(O)c(O)c2)Oc2cc(O)cc(O)c21 (racemic)
- inhibition [1]: 53.4%

Molecule: O=c1cc(-c2ccc(O)c(O)c2)oc2cc(O)ccc12
- Activity [2]: Active
- IC50 [5]: 2 µM

Molecule: O=c1cc(-c2ccc(O)c(O)c2)oc2cc(O)cc(O)c12 [LUTEOLIN]
- Activity [2]: Active
- Ki [3]: 122 µM
- IC50 [5]: 1.6 µM

Molecule: O=C1c2c(O)cc(O)cc2O[C@H](c2ccc(O)c(O)c2)[C@H]1O
- inhibition [1]: 19.9%

Molecule: COc1ccc(-c2cc(=O)c3c(O)cc(O)cc3o2)cc1OC
- inhibition [1]: < 50%

Molecule: O=c1cc(-c2ccccc2)oc2cccc(O)c12
- inhibition [4]: inactive

Molecule: COc1cc(-c2cc(=O)c3c(O)cc(O)cc3o2)ccc1O
- inhibition [1]: < 50%

B1: Seed linoleate 13S-lipoxygenase-1 (Glycine max), P08170 (protein)
chain: T2 sequence (whole entry)
- Km [6]: 100 µM
- Vmax [6]: 0.006 µM
- Km [7]: 191 µM
- Km [8]: 111 µM
- Km [9]: 148 µM
- Vmax [9]: 0.009 µM
- Km [10]: 46.4 µM
- Km [11]: 61.3 µM
- Km [12]: 145 µM
- Km [13]: 129 µM
- Vmax [13]: 0.008 µM
- Km [14]: 190 µM
- Km [15]: 104 µM
- Km [16]: 191 µM
- Km [17]: 191 µM
- Km [18]: 55 µM
- Km [19]: 190 µM
- Vmax [19]: 0.012 µM
- Km [20]: 97.4 µM
- Km [21]: 137 µM
- Km [22]: 105 µM
- Km [23]: 71 µM
